Read-outs that look alike come from different tables or passages of the source.
Columns and labels:
[1] = tested on: diploid human WI38 fibroblasts; test: Antiproliferative activity, SRB assay, WI38; type: cell-based
In short: (§1)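 Cells seeded at 5×10^4/well and grown 24 h, then exposed to test compound (DMSO stock) for 24 h or 48 h. Processed by standard SRB method with absorbance at 540 nm. IC50 from log plot of percent of control vs concentration. HepG2 kept in RPMI 1640; L02 and WI38 in DMEM; all with 10% FBS, 1% penicillin–streptomycin, 37 °C, 5% CO2. TI = IC50 normal cells / IC50 HepG2.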

CAT = biological target: T1, CAT (Rattus norvegicus, UniProt P04762); test: Mitochondrial CAT activity; type: biochemical; details: 10 μmol/L, 15 and 30 min
T1 sequence (P04762 1-527): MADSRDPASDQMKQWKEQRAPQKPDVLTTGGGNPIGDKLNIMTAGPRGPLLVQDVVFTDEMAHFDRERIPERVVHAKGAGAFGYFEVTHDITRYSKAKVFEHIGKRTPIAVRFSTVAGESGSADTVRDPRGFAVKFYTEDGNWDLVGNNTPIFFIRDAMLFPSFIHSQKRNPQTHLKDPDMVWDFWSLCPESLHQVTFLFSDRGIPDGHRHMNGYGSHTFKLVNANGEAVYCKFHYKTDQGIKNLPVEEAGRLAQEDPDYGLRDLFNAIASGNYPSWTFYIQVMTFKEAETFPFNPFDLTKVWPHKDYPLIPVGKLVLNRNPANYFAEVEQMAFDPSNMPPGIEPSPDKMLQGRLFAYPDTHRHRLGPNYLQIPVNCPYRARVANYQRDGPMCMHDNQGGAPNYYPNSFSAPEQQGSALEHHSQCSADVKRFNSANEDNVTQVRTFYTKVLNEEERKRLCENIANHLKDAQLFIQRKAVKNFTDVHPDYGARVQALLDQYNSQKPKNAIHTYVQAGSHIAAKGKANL
In short: (§2)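 Energized liver mitochondria from male Wistar rats incubated with test compound (10 μmol/L) for 15 or 30 min. Then sonicated in 5 s pulses for 5 cycles. SOD, GSH-Px and CAT activities measured with commercial kits per instructions. Mean±SEM of three independent experiments.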

GSH-Px = test: Mitochondrial GSH-Px activity; type: biochemical, rat; details: 10 μmol/L, 15 and 30 min
In short: as §2

[2] = tested on: human hepatoma HepG2 cells; test: Antiproliferative activity, SRB assay, HepG2; type: cell-based; details: for TI 24 h / TI 48 h: TI=IC50 L02 normal cell/IC50 HepG2 cancer cell
In short: as §1

[3] = tested on: lipid peroxidation in the energized hepatic mitochondria; test: Mitochondrial lipid peroxidation induced by FeCl2/ascorbate; type: biochemical, rat; details: for inhibition of lipid peroxidation at 6 μmol/L: Fig. 1B
In short: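 Rat liver mitochondria (1 mg/mL, standard medium pH 7.4) with test compound (6 μmol/L). Peroxidation started with FeCl2 20 μmol/L/ascorbate 100 μmol/L and run 30 min. TCA-TBA-HCl stock plus 0.02% BHT added, then heated 15 min in a hot-water bath, cooled and centrifuged. A532 read; MDA calculated with ε532=1.5×10^5 mol/(L·cm). Three independent experiments.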

[4] = tested on: cyt c release from energized mitochondria; test: Cyt c release from mitochondria; type: biochemical, rat; details: Fig. 7D
[5] = tested on: energized hepatic mitochondria (mPTP opening); test: Mitochondrial swelling; type: biochemical, rat; details: Fig. 5B; for induction of mitochondrial swelling at 10 μmol/L: 10 μmol/L alone
In short: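 Energized rat hepatic mitochondria (1 mg/mL) in sucrose/HEPES/glutamate/malate medium, pH 7.4. Swelling followed as apparent A540 change after adding test compound (concentration series; 10 μmol/L alone or with Ca2+ 0.1 μmol/L). CsA 1 μmol/L added to suspensions containing 20 μmol/L compound. […]; mean±SEM of three independent experiments.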

mitochondrial SOD = test: Mitochondrial SOD activity; type: biochemical, rat; details: 10 μmol/L, 15 and 30 min
In short: as §2

[6] = tested on: H2O2 production in energized hepatic mitochondria; test: Mitochondrial H2O2 production; type: biochemical, rat; details: DCFDA, Fig. 2B
In short: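 DCFDA (8 μmol/L) added to energized rat hepatic mitochondria (1 mg/mL) in standard medium (sucrose 250, HEPES 10, glutamate 10, malate 5 mmol/L; pH 7.4). Test compound added; incubated 15 or 30 min in the dark at 25 °C. Fluorescence ex 485/em 521 nm, expressed as percent of control. Mean±SEM, three independent experiments.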

human hepatic L02 cells = test: Antiproliferative activity, SRB assay, L02; type: cell-based
In short: as §1

## CCCC[P+](c1ccccc1)(c1ccccc1)c1ccccc1 [ButylTPP]
[1]; read-out: IC50 WI38 24 h, WI38, 24 h, SRB
  IC50: 179 ± 3.73 µM
[1]; read-out: IC50 WI38 48 h, WI38, 48 h, SRB
  IC50: 88.5 ± 3.95 µM
CAT
  effect on CAT activity: did not alter
GSH-Px
  effect on GSH-Px activity: did not alter
[2]
  TI 24 h: 4.76
  TI 48 h: 5.58
[2]; read-out: IC50 HepG2 24 h, HepG2, 24 h, SRB
  IC50: 25.4 ± 1.02 µM
[2]; read-out: IC50 HepG2 48 h, HepG2, 48 h, SRB
  IC50: 12.8 ± 0.87 µM
[3]
  inhibition of lipid peroxidation at 6 μmol/L: ineffective
[4]
  induction of cyt c release at 10 μmol/L: had no effects
[5]
  induction of mitochondrial swelling at 10 μmol/L: triggered swelling
Mitochondrial SOD
  effect on SOD activity: did not alter
[6]
  effect on endogenous H2O2 levels at 10 μmol/L: did not affect
Human hepatic L02 cells; read-out: IC50 L02 24 h, L02, 24 h, SRB
  IC50: 121 ± 9.97 µM
Human hepatic L02 cells; read-out: IC50 L02 48 h, L02, 48 h, SRB
  IC50: 71.4 ± 6.64 µM

## O=C(O)/C=C/c1ccc(O)c(O)c1 [CaA, caffeic acid]
[1]; Homo sapiens, WI-38, 24 h, read-out: IC50 WI38 24 h
  IC50: 281 ± 9.47 µM
[1]; Homo sapiens, WI-38, 48 h, read-out: IC50 WI38 48 h
  IC50: 198 ± 7.78 µM
[2]; Homo sapiens, HepG2, 24 h, read-out: IC50 HepG2 24 h, HepG2, 24 h, SRB
  IC50: 201 ± 3.88 µM
[2]; Homo sapiens, HepG2, 48 h, read-out: IC50 HepG2 48 h, HepG2, 48 h, SRB
  IC50: 93 ± 1.35 µM
[2]
  TI 24 h: 2.01
  TI 48 h: 1.68
[3]
  inhibition of lipid peroxidation at 6 μmol/L: ineffective
[3]; Fig. 1A
  effect on lipid peroxidation, various concentrations: no effect
[4]
  induction of cyt c release at 10 μmol/L: had no effects
[5]; 10 μmol/L + 0.1 μmol/L Ca2+
  mitochondrial swelling with Ca2+: failed to cause swelling
[5]
  induction of mitochondrial swelling at 10 μmol/L: neither MitoCA nor CaA induced swelling
Human hepatic L02 cells; Homo sapiens, L02, 24 h, read-out: IC50 L02 24 h
  IC50: 403 ± 18.9 µM
Human hepatic L02 cells; Homo sapiens, L02, 48 h, read-out: IC50 L02 48 h
  IC50: 156 ± 8.83 µM

— article PMC5237706 (Acta Pharmaceutica Sinica. B, 2016)
